SR-BI uptake up – enhances SR-BI lipid uptake from DiI-HDL. CHO ldlA[mSR-BI] cells, DiI-HDL uptake fluorescence, 3 h; 100 = double the neutral-control signal. 320,000 compounds, 0.096% hits. activation, % at 12.5 µM;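 active = mean replicate activation of at least 60% and every replicate at or above 60%; inconclusive = mean or all-replicate condition met, but not both; inactive = mean below 60% and not all replicates reaching 60%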;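 note: 0% = median plate neutral-control signal and 100% = twice that signal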
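Material: SR-BI-overexpressing, LDLR-lacking CHO cells | Dosing: Single compound concentration, delivered by pin transfer | Probe or stimulus: Labelled HDL, 10 µg/mL | Signal: Bottom-read cell fluorescence after medium removal, ex 550/em 595 nm | Schedule: 3 h, 37 °C | Evaluation: HDL uptake via cellular fluorescence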
N-glyco inh – N-linked glycosylation inhibition; reporter increase, % at 12.5 µM; D54 ERlucT glycosylation luciferase reporter, 24 h; percent of 100 nM tunicamycin response; 360,000 compounds, 0.23% hits;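 active = mean luciferase reporter signal, scaled so untreated is 0 and the glycosylation-blocking control 100, at or above a set limit in every replicate; inconclusive = mean reaches the limit but not every replicate does; inactive = mean below the limit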;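 note: luciferase carries N-glycosylation sites so blocking glycosylation raises the light; 0% = median of neutral control wells and 100% = median of 100 nM tunicamycin wells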
Rtt109 HAT inh – blocks Candida albicans Rtt109/Vps75 acetyltransferase activity; 330,000 compounds, 0.16% hits; inhibition, % at 34.9 µM; purified Rtt109/Vps75, ThioGlo CoA-SH fluorescence, 4 h; Q5AAJ8; AID 540336;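 active = inhibition of at least 50% in every replicate; inconclusive = best replicate reaches 50% inhibition but some replicates fall short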
Target sequence (Q5AAJ8 whole entry, looked up): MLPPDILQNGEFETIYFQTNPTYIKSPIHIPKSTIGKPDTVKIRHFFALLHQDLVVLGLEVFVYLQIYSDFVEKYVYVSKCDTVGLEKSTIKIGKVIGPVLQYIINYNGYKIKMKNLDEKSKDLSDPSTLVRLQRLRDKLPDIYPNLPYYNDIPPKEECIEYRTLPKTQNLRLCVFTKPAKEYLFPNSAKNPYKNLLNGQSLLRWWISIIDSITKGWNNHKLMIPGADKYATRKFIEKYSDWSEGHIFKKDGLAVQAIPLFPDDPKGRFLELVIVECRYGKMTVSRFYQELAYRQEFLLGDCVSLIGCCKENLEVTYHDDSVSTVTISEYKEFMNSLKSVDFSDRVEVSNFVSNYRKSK
SR-BI HDL uptake – blocks mouse SR-BI lipid uptake from DiI-HDL | Q61009 | ldlA[mSR-BI] CHO cells, DiI-HDL uptake fluorescence, 3 h | inhibition, % at 12.5 µM | 320,000 compounds, 0.96% hits | AID 488896;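 active = mean replicate inhibition of at least 70% and a set share of replicates each scoring 70 or more; inconclusive = meets just one of the two criteria; inactive = fails both criteria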;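 note: 0% = median of neutral control wells and 100% = median of positive control wells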
HIV Env fusion – inhibitors of HIV Env-mediated cell fusion; HeLa-JRFL Env/CEM21 cell fusion, luciferase; inhibition, % at 12.3 µM; 360,000 compounds, 1.1% hits;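 active = mean replicate inhibition score of at least 50 and every replicate individually at or above 50; inconclusive = only one of the two criteria met; inactive = mean below 50 and not all replicates reaching 50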;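 note: 0% = plate neutral controls and 100% = maraviroc near 300 nM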
PglD DTNB – inhibitors of Campylobacter jejuni PglD acetyltransferase. 360,000 compounds, 0.098% hits. inhibition, % at 12.5 µM. AID 602405. purified PglD enzyme, DTNB colorimetric CoA detection; in the data active = inhibition above about 16%, passing the limit was not always enough; inconclusive = no clear call, values can overlap the other calls
The depositor's hits bear a star; ? = inconclusive; / = not tested or not shown; ! = a repeat was not active; [ ] = remark or other dose. An excerpt weighted towards active compounds, which were near 1.9% of everything screened.

SMILES	SR-BI uptake up	N-glyco inh	Rtt109 HAT inh	SR-BI HDL uptake	HIV Env fusion	PglD DTNB
COc1ccc(NC(=O)c2[nH]c(C)c(C(C)=O)c2C)cc1S(=O)(=O)N1CCOCC1	-64.2	13.0	17.9	64.2	-2.5	/
O=c1[nH]c(CSc2ncnc3sc(-c4ccccc4)cc23)nc2ccccc12	-11.5	32.6*	2.0	11.5	24.3	5.6
CO[C@@H]1CN(C)C(=O)c2cc(NS(=O)(=O)c3cn(C)cn3)ccc2OC[C@@H](C)N(CC2CC2)C[C@H]1C	/	/	/	/	-6.5[16.7 µM]	-2.6
Cc1cc(NC(=O)CCC(=O)N(C2CC2)C2(C(=O)NC3CCCC3)CCC(C)CC2)no1 (centres undefined)	3.1	-0.1	1.8	-3.1	99.7*	-5.7
CCc1nc2ccccc2c(C(=O)OCC(=O)Nc2ccc(S(=O)(=O)N3CCOCC3)cc2)c1C	-26.3	-2.8	10.9	26.3	/	4.7
COC(=O)CCC[C@H]1CC2(C[C@H](CCCO[Si](C)(C)C(C)(C)C)N1C(=O)OC(C)(C)C)OCCO2	19.0	-5.8	-0.5	-19.0	74.4*	-0.9
CCc1nc(Nc2ccc(N3CCN(C(C)=O)CC3)cc2)c2oc3ccccc3c2n1	-75.0	1.8	7.1	75.0*	/	6.8
COc1ccc(OC)c2[nH]c(C(=O)O)cc12	-5.7	1.5	2.9	5.7	/	-2.9
CCCCCNC(=O)C(c1ccncc1)n1c(=O)c(-c2cc3ccccc3[nH]2)nc2ccccc21 (centres undefined)	/	/	/	/	74.9*	/
COc1cc(-c2c(-c3cc(OC)c(OC)c(OC)c3)noc2C)ccc1F	/	/	/	/	68.1*	/
C[C@H](CO)N1C[C@H](C)[C@@H](CN(C)C(=O)Nc2ccc(C(F)(F)F)cc2)OCCCC[C@H](C)Oc2ccc(N(C)C)cc2C1=O	/	/	/	/	17.6[16.7 µM]	/
O=C(Nc1ccc(N2CCOCC2)cc1)c1cccc(S(=O)(=O)N2CCCCC2)c1	-80.5	-4.2	1.4	80.5*	/	-4.2
COc1cccc(NC(=O)c2ccc3c(c2)N(C)CCS3)c1	-91.4	-9.1	-3.3	91.4*	-189.5	1.9
CCSc1ccccc1C(=O)Nc1ccc([N+](=O)[O-])cc1OC	-83.7	-0.7	55.3*	83.7*	3.8	/
COc1cccc(Cl)c1NC(=O)N1CCc2c([nH]c3ccccc23)C1C(F)(F)F (centres undefined)	-19.7	8.7	2.3	19.7	83.4*	/
C[C@H]1CN([C@@H](C)CO)C(=O)c2cc(NS(C)(=O)=O)ccc2O[C@H]1CN(C)C(=O)Nc1cccc2ccccc12	/	/	/	/	0.3[16.7 µM]	0.9
COc1ccc(/C=C/C(=O)NC(=S)Nc2cc3oc4ccccc4c3cc2OC)cc1	13.6	-0.3	-1.5	-13.6	-1.3	/
Cc1cc(C)c(C(=O)COC(=O)c2ccc(NC(=O)CC#N)cc2)cc1C	-75.2	-0.8	2.7	75.2*	-2.6	1.9
CCCSc1ccc([C@H]2N[C@@](CC(C)C)(C(=O)OC)[C@H]3C(=O)N(C)C(=O)[C@@H]23)cc1	-74.1	0.3	-7.4	74.1*	-4.8	-1.0
O=C(NN=Cc1ccc(OC(F)F)cc1)c1ccc(NS(=O)(=O)c2cccs2)cc1	-63.8	-0.2	1.9	63.8	-12.7	0.3
CCC(OC(=O)c1ccco1)C(=O)NCc1ccc(C)cc1 (centres undefined)	20.6	0.8	-17.5	-20.6	-3.8	0.8
O=C(c1cccnc1)N1CC[C@@H]2[C@H](CO)Nc3ccc(C#Cc4cccnc4)cc3[C@@H]21	/	/	/	/	/	4.0
C[C@@H]1CN([C@H](C)CO)C(=O)c2cc(NS(=O)(=O)c3ccc(Cl)cc3)ccc2O[C@@H](C)CCCCO[C@@H]1CN(C)Cc1ccc2c(c1)OCO2	/	/	/	/	68.5*![16.7 µM]	8.5
CCCCCc1ccc(OCCCC[n+]2ccccc2)c(CCCCC)c1	12.5	6.6	?	-12.5	/	/
O=C(Nc1ccc(Oc2ccc(NC(=O)Nc3ccc([N+](=O)[O-])cc3)cc2)cc1)Nc1ccc([N+](=O)[O-])cc1	6.8	-15.5	2.2	-6.8	59.7*	2.4
SMILES	SR-BI uptake up	N-glyco inh	Rtt109 HAT inh	SR-BI HDL uptake	HIV Env fusion	PglD DTNB
COc1cc2c(cc1NC(=O)Nc1ccc(C)cc1)oc1ccccc12	-56.4	-0.1	-2.2	56.4	1.5	4.1
Nc1ncnc2c(C3OC(CO)C(O)C3O)c[nH]c12 (centres undefined)	-2.8	-19.5	0.5	2.8	95.3*	/
CCC(=O)Nc1ccc2c(c1)C(=O)N(C)[C@@H]1CC[C@@H](CC(=O)N3CCCCC3)O[C@@H]1CO2	/	/	/	/	-9.0[16.7 µM]	0.2
CCCCCNC(=O)C(c1ccc(OC)cc1)n1c(=O)c(-c2cc3ccccc3[nH]2)nc2ccccc21 (centres undefined)	/	/	/	/	26.4	/
COc1ccc(S(=O)(=O)N(C)C[C@H]2OCCCC[C@H](C)Oc3ccc(NS(=O)(=O)c4cn(C)cn4)cc3C(=O)N([C@H](C)CO)C[C@H]2C)cc1	/	/	/	/	5.8[16.7 µM]	7.6
O=C(CCl)N=c1sccn1Cc1ccc(Cl)cc1Cl	8.4	9.4	-3.2	-8.4	83.8*	/
C[C@@H]1CCCCO[C@H](CN(C)S(C)(=O)=O)[C@H](C)CN([C@@H](C)CO)C(=O)c2cc(NS(=O)(=O)c3ccc(Cl)cc3)ccc2O1	/	/	/	/	-17.6[16.7 µM]	-0.1
COc1ccc2c(c1)OC[C@H]1[C@H]2N2C(=O)c3cc(C)ccc3NC(=O)[C@@]2(C)[C@H]1c1ccccc1	-38.4	39.1*	0.3	38.4	/	-4.8
Cc1noc(C)c1NC(=O)N(C)C[C@H]1OCCCC[C@@H](C)Oc2ccc(NS(=O)(=O)c3cn(C)cn3)cc2C(=O)N([C@H](C)CO)C[C@H]1C	/	/	/	/	-8.2[16.7 µM]	2.4
CCC/C=C(\CCC)C(NS(=O)(=O)c1cccc2cccnc12)c1ccc(C(=O)OC)cc1 (centres undefined)	/	/	/	/	90.0*	/
Cc1ccc2nc(-c3ccc(NC(=S)NC4CC(C)(C)NC(C)(C)C4)cc3)sc2c1	-1.7	-7.9	62.2*	1.7	-106.2	-1.7
COc1ccc(/C=C2\CCCC3C2=NN(C(=O)c2scnc2C)C3c2ccc(OC)c(OC)c2)cc1OC (centres undefined)	-29.0	-3.6	3.1	29.0	65.6*	-3.4
COc1ccccc1CNC(=O)C[C@H]1CC[C@H](NC(=O)CC2CC2)[C@H](CO)O1	/	/	/	/	-6.4[16.7 µM]	-1.8
CC(=O)N(C[C@H]1N[C@H](CO)[C@H]1c1ccc(-c2ccc(F)cc2)cc1)C(C)C	/	/	/	/	/	1.6
CC(C)(CNC(=O)c1cccc(S(=O)(=O)N2CCCCC2)c1)N1CCOCC1	/	0.8	/	/	63.1*	0.9
